These results are taken from article PMC2819025 (Biochemistry, 2010).

By Kd is commonly meant a measure of binding affinity in units of concentration.

No end group written: not given here. rhodamine = not defined here

In experiment [1] the target is par3-PDZ3. The following applies: read-out: Kd for par3-PDZ3; reported value; ref [16]; cited from earlier work.
Experiment [2] addresses par3-PDZ3 (Mus musculus, UniProt Q99NH2). The experiment is described as follows: Fluorescence polarization titration of rhodamine-labeled peptides with par3-PDZ3. Format: binding, M. musculus. The following applies: rhodamine labeled peptide. The method, boiled down:
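Mouse par3-PDZ3 (residues 581–689) was expressed in E. coli SG13009 with a cleavable N-terminal His8 tag, purified by Ni2+ affinity, TEV-cleaved and cation-exchange purified. Increasing par3-PDZ3 was titrated into 100nM N-terminally rhodamine-labelled synthetic peptide in 50mM HEPES, 100mM NaCl, 1mM DTT, 1mM EDTA, pH 7.4, 298K (ex 562nm/em 582nm). Kd came from fitting a single-site hyperbolic binding equation.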

In experiment [3] the target is par3-PDZ3 (residues 581 to 689 of M. musculus par3) (M. musculus, UniProt Q99NH2 581-689). Briefly: fluorescence polarisation.
par3-PDZ3 (residues 581 to 689 of M. musculus par3), sequence (Q99NH2 581-689): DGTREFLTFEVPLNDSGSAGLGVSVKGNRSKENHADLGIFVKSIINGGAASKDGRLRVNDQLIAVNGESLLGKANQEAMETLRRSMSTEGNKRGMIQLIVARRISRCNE

par3-PDZ3 (Mus musculus, UniProt Q99NH2), sequence (Q99NH2 581-689): as above

With DEDQHSQITKVcoo-, the Kd on par3-PDZ3 [1] was 19 µM.
QHSQITKVcoo-: the “interaction with par3-PDZ3 (detected or not)” value at par3-PDZ3 [2] is “failed to detect any interaction”.
In experiment [3], rhodamine-LYGSDPQEELII (reading uncertain) [rhodamine-labeled VE-Cad (773-784)] gave a Kd of 6 µM.
Consider rhodamine-LAGSDPQEELII (peptide, UniProt P55284 773-784, looked up, reading uncertain) [rhodamine-labeled VE-Cad (773-784) Y774A], for which the binding result in experiment [3] is “binds”.
